Laboratory results taken from ChEMBL document CHEMBL1125357, “Gonadotropin-releasing hormone antagonists with N omega-triazolylornithine, -lysine, or -p-aminophenylalanine residues at positions 5 and 6” (J Med Chem, 1992).
≈ marks a conversion by molar mass, not a printed value. Where “and” joins values, the source holds several entries; their conditions need not be identical. Equal values may be shown once. Starred links: 1 amine or outer side, 2 acyl side, 3 side chain; linkers in the order of their positions; H or OH if unused. Non-standard residues stand in square brackets, D forms with d. Residues, ends and D or L forms follow the SMILES beside them. *: point of attachment. Phe(4-NH(5-NH2triazol-3-yl)) = Nc1nc(Nc2ccc(C[C@H](N)C(=O)O)cc2)n[nH]1; dNva(5-oxo-5-(4-MeOPh)) = COc1ccc(C(=O)CC[C@@H](N)C(=O)O)cc1; X1 = Nc1nc(Nc2ccc(C[C@@H](N[*:1])C(=O)[*:2])cc2)n[nH]1; d(hArg(Et2)) = CCN=C(NCC)NCCCC[C@@H](N)C(=O)O; hArg(Et2) = CCN=C(NCC)NCCCC[C@H](N)C(=O)O; Triazol3yl(1,2,4-5-NH2) = Nc1nc(*)n[nH]1; dPhe(4-Cl) = N[C@H](Cc1ccc(Cl)cc1)C(=O)O; d2Nal = N[C@H](Cc1ccc2ccccc2c1)C(=O)O; Lys(iPr) = CC(C)NCCCC[C@H](N)C(=O)O; NMeY = CN[C@@H](Cc1ccc(O)cc1)C(=O)O; dCit = NC(=O)NCCC[C@@H](N)C(=O)O; d3Pal = N[C@H](Cc1cccnc1)C(=O)O; NMeL = CN[C@@H](CC(C)C)C(=O)O; Nicotinoyl = O=C(c1cccnc1)*; dOrn = NCCC[C@@H](N)C(=O)O; Orn = NCCC[C@H](N)C(=O)O

Tests used:
Rattus norvegicus [1] = species on record: Rattus norvegicus; assay: The compound was tested in vitro for the histamine release; type: functional; details: read-out: ED50 (the source's name)
Homo sapiens = species on record: Homo sapiens; assay: In vitro antagonistic potency relative to Ac-delta-3-Pro1-(D)Fpa2-(D)Trp3,6]GnRH; type: functional
Method in brief: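 Cultured rat pituitary cells. Peptides were scored for inhibition of GnRH-mediated LH secretion, and potency is expressed relative to the standard antagonist [Ac-Δ3-Pro1,DFpa2,DTrp3,6]GnRH (= 1.0).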

Rattus norvegicus [2] = species on record: Rattus norvegicus; assay: Antiovulatory activity measured in rat; type: functional; set-up: unit: ug/rat
Method in brief: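 Corbin–Beattie rat antiovulatory assay. Cycling female rats of 250-300 g were given a single sc injection of peptide at noon on proestrus. Vehicle was saline or 5% DMSO in saline (200 μL), or corn oil where flagged. Result is expressed as dose in μg/rat with the number of rats ovulating over the number treated.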

[3] = Retention time of the compound; type: ADME
Method in brief: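 Peptide (0.5 mg/mL, 10 μL) was loaded in TEAP pH 7.0/CH3CN (76/24), acidified with H3PO4 where insoluble. Elution used a 30-48% CH3CN gradient over 30 min at 1.5 mL/min. Retention time is reported in minutes.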

Row | EC50 (Rattus norvegicus [1]) [µg/mL] | RT [3] [min] | SMILES | Potency (Homo sapiens) | AOA (Rattus norvegicus [2])
1 | 1.8 (≈ 1.21 µM) | – | COc1ccc(C(=O)CC[C@@H](NC(=O)[C@H](CCCN=C(N)N)NC(=O)[C@H](CO)NC(=O)[C@@H](Cc2cccnc2)NC(=O)[C@@H](Cc2ccc(Cl)cc2)NC(=O)[C@@H](Cc2ccc3ccccc3c2)NC(C)=O)C(=O)N[C@@H](CC(C)C)C(=O)N[C@@H](CCCN=C(N)N)C(=O)N2CCC[C@H]2C(=O)N[C@H](C)C(N)=O)cc1 (Ac-[d2Nal][dPhe(4-Cl)][d3Pal]SR[dNva(5-oxo-5-(4-MeOPh))]LRP[dA]-NH2) | 1 | 0.5 and 1.5
2 | – | 16.3 | CC(=O)N[C@H](Cc1ccc2ccccc2c1)C(=O)N[C@H](Cc1ccc(Cl)cc1)C(=O)N[C@H](Cc1cccnc1)C(=O)N[C@@H](CO)C(=O)N[C@@H](Cc1ccc(O)cc1)C(=O)N[C@H](Cc1cccnc1)C(=O)N[C@@H](CC(C)C)C(=O)N[C@@H](CCCCNC(C)C)C(=O)N1CCC[C@H]1C(=O)N[C@H](C)C(N)=O [listing 1 of 2 here] | – | –
3 | 66 (≈ 43.1 µM) | – | CC(=O)N[C@H](Cc1ccc2ccccc2c1)C(=O)N[C@H](Cc1ccc(Cl)cc1)C(=O)N[C@H](Cc1cccnc1)C(=O)N[C@@H](CO)C(=O)N[C@@H](CCCCNc1n[nH]c(N)n1)C(=O)N[C@H](CCCCNc1n[nH]c(N)n1)C(=O)N[C@@H](CC(C)C)C(=O)N[C@@H](CCCCNC(C)C)C(=O)N1CCC[C@H]1C(=O)NCC(N)=O | 0.12 | 1 and 2.5
4 | > 300 | – | CC(=O)N[C@H](Cc1ccc2ccccc2c1)C(=O)N[C@H](Cc1ccc(Cl)cc1)C(=O)N[C@H](Cc1cccnc1)C(=O)N[C@@H](CO)C(=O)N[C@@H](CCCCNC(=O)c1cccnc1)C(=O)N[C@H](CCCCNC(=O)c1cccnc1)C(=O)N[C@@H](CC(C)C)C(=O)N[C@@H](CCCCNC(C)C)C(=O)N1CCC[C@H]1C(=O)N[C@H](C)C(N)=O (Ac-[d2Nal][dPhe(4-Cl)][d3Pal]SK(Nicotinoyl)[dK](Nicotinoyl)L[Lys(iPr)]P[dA]-NH2) | 0.66 | 1 and 1.5
5 | 224 (≈ 139 µM) | – | CC(=O)N[C@H](Cc1ccc2ccccc2c1)C(=O)N[C@H](Cc1ccc(Cl)cc1)C(=O)N[C@H](Cc1cccnc1)C(=O)N[C@@H](CO)C(=O)N[C@@H](Cc1ccc(Nc2n[nH]c(N)n2)cc1)C(=O)N[C@H](Cc1ccc(Nc2n[nH]c(N)n2)cc1)C(=O)N[C@@H](CC(C)C)C(=O)N[C@@H](CCCCNC(C)C)C(=O)N1CCC[C@H]1C(=O)N[C@H](C)C(N)=O (Ac-[d2Nal][dPhe(4-Cl)][d3Pal]S[Phe(4-NH(5-NH2triazol-3-yl))][X1]L[Lys(iPr)]P[dA]-NH2) [listing 1 of 2 here] | 1.3 | 0.5 and 1
6 | – | 10.1 | CC(=O)N[C@H](Cc1ccc2ccccc2c1)C(=O)N[C@H](Cc1ccc(Cl)cc1)C(=O)N[C@H](Cc1cccnc1)C(=O)N[C@@H](CO)C(=O)N[C@@H](Cc1ccc(O)cc1)C(=O)N[C@H](CCCNC(N)=O)C(=O)N[C@@H](CC(C)C)C(=O)N[C@@H](CCCNC(=N)N)C(=O)N1CCC[C@H]1C(=O)N[C@H](C)C(N)=O (Ac-[d2Nal][dPhe(4-Cl)][d3Pal]SY[dCit]LRP[dA]-NH2) | – | –
7 | 158 (≈ 104 µM) | – | CC(=O)N[C@H](Cc1ccc2ccccc2c1)C(=O)N[C@H](Cc1ccc(Cl)cc1)C(=O)N[C@H](Cc1cccnc1)C(=O)N[C@@H](CO)C(=O)N[C@@H](CCCNc1n[nH]c(N)n1)C(=O)N[C@H](CCCNc1n[nH]c(N)n1)C(=O)N[C@@H](CC(C)C)C(=O)N[C@@H](CCCCNC(C)C)C(=O)N1CCC[C@H]1C(=O)N[C@H](C)C(N)=O (Ac-[d2Nal][dPhe(4-Cl)][d3Pal]S[Orn](Triazol3yl(1,2,4-5-NH2))[dOrn](Triazol3yl(1,2,4-5-NH2))L[Lys(iPr)]P[dA]-NH2) | 0.2 | 2
8 | 2.1 (≈ 1.47 µM) | – | CC(=O)N[C@H](Cc1ccc2ccccc2c1)C(=O)N[C@H](Cc1ccc(Cl)cc1)C(=O)N[C@H](Cc1cccnc1)C(=O)N[C@@H](CO)C(=O)N[C@@H](Cc1ccc(O)cc1)C(=O)N[C@H](CCCNC(N)=O)C(=O)N[C@@H](CC(C)C)C(=O)N[C@@H](CCCN=C(N)N)C(=O)N1CCC[C@H]1C(=O)N[C@H](C)C(N)=O (Ac-[d2Nal][dPhe(4-Cl)][d3Pal]SY[dCit]LRP[dA]-NH2) | 1.56 | 1 and 2
9 | 28 (≈ 17.5 µM) | – | CC(=O)N[C@H](Cc1ccc2ccccc2c1)C(=O)N[C@H](Cc1ccc(Cl)cc1)C(=O)N[C@H](Cc1cccnc1)C(=O)N[C@@H](CO)C(=O)N[C@@H](Cc1ccc(Nc2n[nH]c(N)n2)cc1)C(=O)N[C@H](Cc1ccc(Nc2n[nH]c(N)n2)cc1)C(=O)N[C@@H](CC(C)C)C(=O)N[C@@H](CCCCNC(C)C)C(=O)N1CCC[C@H]1C(=O)NCC(N)=O (Ac-[d2Nal][dPhe(4-Cl)][d3Pal]S[Phe(4-NH(5-NH2triazol-3-yl))][X1]L[Lys(iPr)]PG-NH2) [listing 1 of 2 here] | 1 | 1
10 | – | 8.45 | CC(=O)N[C@H](Cc1ccc2ccccc2c1)C(=O)N[C@H](Cc1ccc(Cl)cc1)C(=O)N[C@H](Cc1cccnc1)C(=O)N[C@@H](CO)C(=O)N[C@@H](Cc1ccc(Nc2n[nH]c(N)n2)cc1)C(=O)N[C@H](Cc1ccc(Nc2n[nH]c(N)n2)cc1)C(=O)N[C@@H](CC(C)C)C(=O)N[C@@H](CCCCNC(C)C)C(=O)N1CCC[C@H]1C(=O)NCC(N)=O (Ac-[d2Nal][dPhe(4-Cl)][d3Pal]S[Phe(4-NH(5-NH2triazol-3-yl))][X1]L[Lys(iPr)]PG-NH2) [listing 2 of 2 here] | – | –
11 | 11 (≈ 7 µM) | – | CCN=C(NCC)NCCCC[C@H](NC(=O)[C@H](CC(C)C)NC(=O)[C@@H](CCCCNC(=NCC)NCC)NC(=O)[C@H](Cc1ccc(O)cc1)NC(=O)[C@H](CO)NC(=O)[C@@H](Cc1cccnc1)NC(=O)[C@@H](Cc1ccc(Cl)cc1)NC(=O)[C@@H](Cc1ccc2ccccc2c1)NC(C)=O)C(=O)N1CCC[C@H]1C(=O)N[C@H](C)C(N)=O (Ac-[d2Nal][dPhe(4-Cl)][d3Pal]SY[d(hArg(Et2))]L[hArg(Et2)]P[dA]-NH2) | 2.17 | 2.5
12 | – | 9 | CC(=O)N[C@H](Cc1ccc2ccccc2c1)C(=O)N[C@H](Cc1ccc(Cl)cc1)C(=O)N[C@H](Cc1cccnc1)C(=O)N[C@@H](CO)C(=O)N[C@@H](Cc1ccc(Nc2n[nH]c(N)n2)cc1)C(=O)N[C@H](Cc1ccc(Nc2n[nH]c(N)n2)cc1)C(=O)N[C@@H](CC(C)C)C(=O)N[C@@H](CCCCNC(C)C)C(=O)N1CCC[C@H]1C(=O)N[C@H](C)C(N)=O (Ac-[d2Nal][dPhe(4-Cl)][d3Pal]S[Phe(4-NH(5-NH2triazol-3-yl))][X1]L[Lys(iPr)]P[dA]-NH2) [listing 2 of 2 here] | – | –
13 | 139 (≈ 90 µM) | – | CC(=O)N[C@H](Cc1ccc2ccccc2c1)C(=O)N[C@H](Cc1ccc(Cl)cc1)C(=O)N[C@H](Cc1cccnc1)C(=O)N[C@@H](CO)C(=O)N[C@@H](CCCCNc1n[nH]c(N)n1)C(=O)N[C@H](CCCCNc1n[nH]c(N)n1)C(=O)N[C@@H](CC(C)C)C(=O)N[C@@H](CCCCNC(C)C)C(=O)N1CCC[C@H]1C(=O)N[C@H](C)C(N)=O (Ac-[d2Nal][dPhe(4-Cl)][d3Pal]SK(Triazol3yl(1,2,4-5-NH2))[dK](Triazol3yl(1,2,4-5-NH2))L[Lys(iPr)]P[dA]-NH2) | 0.23 | 2
14 | 22 (≈ 14.3 µM) | – | CC(=O)N[C@H](Cc1ccc2ccccc2c1)C(=O)N[C@H](Cc1ccc(Cl)cc1)C(=O)N[C@H](Cc1cccnc1)C(=O)N[C@@H](CO)C(=O)N(C)[C@@H](Cc1ccc(O)cc1)C(=O)N[C@H](CCCCNC(=O)c1cccnc1)C(=O)N[C@@H](CC(C)C)C(=O)N[C@@H](CCCCNC(C)C)C(=O)N1CCC[C@H]1C(=O)N[C@H](C)C(N)=O (Ac-[d2Nal][dPhe(4-Cl)][d3Pal]S[NMeY][dK](Nicotinoyl)L[Lys(iPr)]P[dA]-NH2) | 1.42 | –
15 | – | 10.6 | CC(=O)N[C@H](Cc1ccc2ccccc2c1)C(=O)N[C@H](Cc1ccc(Cl)cc1)C(=O)N[C@H](Cc1cccnc1)C(=O)N[C@@H](CO)C(=O)N[C@@H](Cc1ccc(Nc2n[nH]c(N)n2)cc1)C(=O)N[C@H](Cc1ccc(Nc2n[nH]c(N)n2)cc1)C(=O)N(C)[C@@H](CC(C)C)C(=O)N[C@@H](CCCCNC(C)C)C(=O)N1CCC[C@H]1C(=O)N[C@H](C)C(N)=O (Ac-[d2Nal][dPhe(4-Cl)][d3Pal]S[Phe(4-NH(5-NH2triazol-3-yl))][X1][NMeL][Lys(iPr)]P[dA]-NH2) [listing 1 of 2 here] | – | –
16 | 34 (≈ 23.7 µM) | – | CC(=O)N[C@H](Cc1ccc2ccccc2c1)C(=O)N[C@H](Cc1ccc(Cl)cc1)C(=O)N[C@H](Cc1cccnc1)C(=O)N[C@@H](CO)C(=O)N[C@@H](Cc1ccc(O)cc1)C(=O)N[C@H](Cc1cccnc1)C(=O)N[C@@H](CC(C)C)C(=O)N[C@@H](CCCCNC(C)C)C(=O)N1CCC[C@H]1C(=O)N[C@H](C)C(N)=O [listing 2 of 2 here] | 1.3 | 1 and 2.5
17 | 34 (≈ 20.9 µM) | – | CC(=O)N[C@H](Cc1ccc2ccccc2c1)C(=O)N[C@H](Cc1ccc(Cl)cc1)C(=O)N[C@H](Cc1cccnc1)C(=O)N[C@@H](CO)C(=O)N[C@@H](Cc1ccc(Nc2n[nH]c(N)n2)cc1)C(=O)N[C@H](Cc1ccc(Nc2n[nH]c(N)n2)cc1)C(=O)N(C)[C@@H](CC(C)C)C(=O)N[C@@H](CCCCNC(C)C)C(=O)N1CCC[C@H]1C(=O)N[C@H](C)C(N)=O (Ac-[d2Nal][dPhe(4-Cl)][d3Pal]S[Phe(4-NH(5-NH2triazol-3-yl))][X1][NMeL][Lys(iPr)]P[dA]-NH2) [listing 2 of 2 here] | 1.6 | 0.5 and 1
18 | 2.9 (≈ 2.05 µM) | – | CC(=O)N[C@H](Cc1ccc2ccccc2c1)C(=O)N[C@H](Cc1ccc(Cl)cc1)C(=O)N[C@H](Cc1cccnc1)C(=O)N[C@@H](CO)C(=O)N[C@@H](CCCN=C(N)N)C(=O)N[C@H](Cc1cccnc1)C(=O)N[C@@H](CC(C)C)C(=O)N[C@@H](CCCN=C(N)N)C(=O)N1CCC[C@H]1C(=O)N[C@H](C)C(N)=O | 0.91 | 0.5 and 1
